According to ChEMBL document CHEMBL1138466, “Isaindigotone derivatives: a new class of highly selective ligands for telomeric G-quadruplex DNA” (J Med Chem, 2009):
The source made the active and inactive calls. The rule behind the calls is not given here.

How the values were obtained:
[1] = Inhibition of human telomerase in human MCF7 cell free extract by TRAP-LIG assay
In short: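 TRAP-LIG: MCF-7 protein extract (500 ng) extends TS primer in TRAP buffer (pH 8.3, 68 mM KCl) with 125 µM dNTPs and ligand, 20 min at 30 °C. Product purified to remove ligand, then PCR-amplified with ACX primer for 35 cycles. Products resolved on 16% PAGE with silver staining; IC50 computed from band optical density.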

Nucleic Acid [2] = experiment: Binding affinity to F21T human telomeric DNA assessed as change in melting temperature at 1 uM by FRET assay; format: nucleic-acid assay
In short: (§1)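 FRET melting of dual-labelled probes (FAM/TAMRA): G-quadruplex F21T or hairpin duplex F10T, 0.2 µM, in 10 mM Tris-HCl pH 7.2 with 60 mM KCl, ligand 1 µM. Emission read at 530 nm (excitation 470 nm) every 1 °C from 37 to 99 °C, with a 30 s hold before each reading. ΔTm is taken relative to the annealed probe without ligand.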

Nucleic Acid [3] = experiment: Binding affinity to F10T hairpin duplex DNA assessed as change in melting temperature at 1 uM by FRET assay; format: nucleic-acid assay; in short: as §1
Nucleic Acid [4] = experiment: Binding affinity to oligonucleotide HTG21 by florescence titration assay in presence of K+ solution; format: nucleic-acid assay
In short: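 Fluorescence titration at 25 °C in 10 mM Tris-HCl pH 7.2 with 100 mM KCl. HTG21 DNA added to ligand up to 0–2 µM final, with at least 10 min equilibration after each addition. Excitation at 343 or 353 nm depending on ligand. Binding constant Kb derived from the titration.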

HL-60 [5] = experiment: Cytotoxicity against human HL60 cells after 2 days by MTT assay; format: functional, cell-based; conditions: HL-60, 48 h
In short: (§2)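 MTT viability: HL60 or CA46 cells seeded at 1.0 × 10³ per well and exposed to a ligand concentration series for 48 h at 37 °C, 5% CO₂. MTT added for 4 h, then DMSO; absorbance read at 570 nm. Each dose tested in triplicate; IC50 taken from mean OD versus concentration curves.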

HL-60 [6] = experiment: Cytotoxicity against human HL60 cells assessed as decrease in population doubling at 0.9 uM after 12 days; format: functional, cell-based
CA46 [7] = experiment: Cytotoxicity against human CA46 cells assessed as decrease in population doubling at 0.9 uM after 12 days; format: functional, cell-based
CA46 [8] = experiment: Cytotoxicity against human CA46 cells after 2 days by MTT assay; format: functional, cell-based; conditions: CA46, 48 h; in short: as §2
Nucleic Acid [9] = experiment: Binding affinity to HTG21 DNA assessed as induction of guanine-rich DNA to G-quadruplex structure formation; format: nucleic-acid assay
In short: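 CD titration: HTG21 5 µM in 10 mM Tris-HCl pH 7.2, without or with 100 mM KCl. Annealed at 90 °C for 5 min, cooled slowly, held at 4 °C overnight. Ligand added at 0–5 mol equiv at 25 °C with at least 13 min equilibration per addition. Spectra recorded 230–450 nm in a 4 mm quartz cuvette.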

CA46 [10] = experiment: Induction of senescence in human CA46 cells assessed as beta galactosidase activity at 0.9 uM for 16 days; format: functional, cell-based
In short: (§3)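 SA-β-Gal staining: HL60 or CA46 cells treated continuously with 0.9 µM ligand or 0.1% DMSO for 16 days. Fixed in 2% formaldehyde/0.2% glutaraldehyde for 15 min, stained overnight at 37 °C with 1 mg/mL X-gal, then examined by light microscopy (×400). Repeated twice.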

HL-60 [11] = experiment: Cytotoxicity against human HL60 cells at 4.5 uM after 8 days; format: functional, cell-based
HL-60 [12] = experiment: Induction of telomere shortening in human HL60 cells assessed as telomere length at 0.9 uM by telomeric restriction fragment assay; format: functional, cell-based
In short: (§4)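 TRF length: HL60 or CA46 cells treated for 16 days with 0.9 or 1.8 µM ligand or 0.1% DMSO. Genomic DNA digested with HinfI/RsaI, run on 0.8% agarose, transferred to nylon membrane and baked at 120 °C for 20 min. Telomeric smears detected by Southern analysis.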

HL-60 [13] = experiment: Induction of senescence in human HL60 cells assessed as beta galactosidase activity at 0.9 uM for 16 days; format: functional, cell-based; in short: as §3
HL-60 [14] = experiment: Cytotoxicity against human HL60 cells assessed as decrease in population doubling at 1.8 uM after 12 days; format: functional, cell-based
HL-60 [15] = experiment: Cytotoxicity against human HL60 cells at 4.5 uM after 12 days; format: functional, cell-based
HL-60 [16] = experiment: Induction of telomere shortening in human HL60 cells assessed as telomere length at 1.8 uM by telomeric restriction fragment assay; format: functional; in short: as §4
CA46 [17] = experiment: Induction of telomere shortening in human CA46 cells assessed as telomere length at 1.8 uM by telomeric restriction fragment assay; format: functional; in short: as §4

Row | Compound | IC50 [1] | ΔTm (Nucleic Acid [2]) | ΔTm (Nucleic Acid [3]) | Kb (Nucleic Acid [4]) | IC50 (HL-60 [5]) | Activity (HL-60 [6]) | Activity (CA46 [7]) | IC50 (CA46 [8]) | Activity (Nucleic Acid [9]) | Activity (CA46 [10]) | Activity (HL-60 [11]) | Activity (HL-60 [12]) | Activity (HL-60 [13]) | Activity (HL-60 [14]) | Activity (HL-60 [15]) | Activity (HL-60 [16]) | Activity (CA46 [17])
1 | O=C(CCN1CCCC1)Nc1ccc(/C=C2\CCn3c2nc2ccc(NC(=O)CCN4CCCC4)cc2c3=O)cc1 | 9 µM | 17.6 °C | 0.4 °C | 7.2 10^6 M-1 |  |  |  |  |  |  |  |  |  |  |  |  | 
2 | O=C(CCN1CCCCC1)Nc1ccc(/C=C2\CCn3c2nc2ccc(NC(=O)CCN4CCCCC4)cc2c3=O)cc1 | 15.2 µM | 17.6 °C | 0.1 °C | 8.1 10^6 M-1 |  |  |  |  |  |  |  |  |  |  |  |  | 
3 | CN(C)CCCNc1c2ccccc2nc2c1[nH]c1ccccc12 |  | 10.4 °C | 5.7 °C |  |  |  |  |  |  |  |  |  |  |  |  |  | 
4 | O=C(CCN1CCCC1)Nc1ccc(/C=C2\CCn3c2nc2cc(NC(=O)CCN4CCCC4)ccc2c3=O)cc1 | 7.8 µM | 21.9 °C | 0.1 °C | 10.1 10^6 M-1 | 33 µM | Active | Active | 29 µM | Active | Active | Active | Active | Active | Active | Active | 1.1 kilobase | 2.3 kilobase
5 | O=C(CCN1CCCCC1)Nc1ccc(/C=C2\CCn3c2nc2cc(NC(=O)CCN4CCCCC4)ccc2c3=O)cc1 | 9.3 µM | 22 °C | 0 °C | 9.8 10^6 M-1 |  |  |  |  |  |  |  |  |  |  |  |  | 
